Screening results as filed in PubChem.
RGS4 act = RGS4 potentiation or activation. HEK293 M3R/inducible RGS4, carbachol calcium flux Fluo4; active compounds read low. B-score at 10 µM. 310,000 compounds, 0.92% hits. AID 463111;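 active = B-score of the integrated calcium signal more than 4 SD below the library mean, with starting fluorescence not abnormally high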;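 note: negative B-score means reduced calcium response which marks RGS4 activation or potentiation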
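Detection: kinetic calcium fluorescence imaging with Fluo4-AM dye, 2 µM / Material: HEK293 cells with stable M3R and inducible RGS4 / Schedule: recording 10 s baseline at 1 Hz, 100 s post-agonist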
MrgX1 antagonist = blocks BAM8-22 activation of human MrgX1 receptor; 310,000 compounds, 1.3% hits; Q96LB2; AID 588676; B-score at 10 µM; MRGX1-HEK293 calcium flux, Fluo-4, BAM8-22 antagonism; active compounds read low;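 active = calcium-response B-score plate-corrected more than 3 library SD below zero, starting fluorescence within 5 deviations, no agonist response on first addition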;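 note: peak minus trough fluorescence over baseline after final BAM8-22 challenge near maximal dose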
Target sequence (Q96LB2 whole entry, looked up): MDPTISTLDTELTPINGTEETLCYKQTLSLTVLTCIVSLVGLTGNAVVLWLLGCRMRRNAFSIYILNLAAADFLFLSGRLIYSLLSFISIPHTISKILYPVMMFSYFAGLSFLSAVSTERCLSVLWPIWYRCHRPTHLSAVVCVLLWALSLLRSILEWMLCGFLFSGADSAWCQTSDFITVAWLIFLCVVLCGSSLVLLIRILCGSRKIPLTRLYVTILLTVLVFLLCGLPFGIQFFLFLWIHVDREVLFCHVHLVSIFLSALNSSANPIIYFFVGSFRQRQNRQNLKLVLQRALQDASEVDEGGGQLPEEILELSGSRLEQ
MrgX1 ag = activates human MrgX1 receptor signaling. Q96LB2. MrgX1-HEK293 cells, Fluo-4 calcium fluorescence, agonist mode; active compounds read high. B-score at 10 µM. 310,000 compounds, 0.44% hits. AID 588627;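 active = calcium response B-score plate-corrected fluorescence ratio at least 3 library SD, with starting fluorescence B-score inside 5 SD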
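Assay system: MrgX1-expressing HEK293 cells / Amount: fifteen thousand cells per well / Doses: test compound in the initial addition of three / Timing: cells plated overnight, dye loaded 0.5 h 37 °C, 0.5 h room temperature / Technique: kinetic calcium dye fluorescence, Fluo-4 NW / Control set: positive and negative controls per plate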
MrgX1 allo act = human MrgX1 positive allosteric modulation, primary screen. B-score at 10 µM. AID 588675. 310,000 compounds, 0.63% hits. MrgX1-HEK293, Fluo-4 calcium flux, FDSS; active compounds read high;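 active = plate-corrected calcium response at least 3 library SD above typical, normal starting fluorescence, not activating the receptor alone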;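 note: compound read alongside a low EC10 to EC30 dose of BAM8-22 agonist; peak minus trough fluorescence over baseline measured at the second addition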
RGS4 block = inhibitors of human RGS4 | B-score at 10 µM | AID 463165 | P49798 | 310,000 compounds, 0.45% hits | HEK293 M3R/RGS4 inducible, Fluo-4 calcium flux; active compounds read high; triggered by carbachol at its EC20;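 active = B-score, a plate-corrected calcium signal, over three deviations above library mean, with baseline fluorescence within five deviations of library mean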;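 note: RGS4 expression induced by doxycycline in cells with stable M3 receptor; B-score is computed from the integrated fluorescence ratio over baseline after carbachol; higher B-score means a larger calcium signal and so more RGS4 inhibition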
Target sequence (P49798 whole entry, looked up): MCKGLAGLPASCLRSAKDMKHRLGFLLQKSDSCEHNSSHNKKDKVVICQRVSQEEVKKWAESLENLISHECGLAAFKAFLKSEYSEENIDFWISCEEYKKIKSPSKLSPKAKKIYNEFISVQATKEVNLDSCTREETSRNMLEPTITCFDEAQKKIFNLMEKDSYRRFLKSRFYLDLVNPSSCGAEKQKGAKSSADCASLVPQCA
MrgX1 antag conf = confirmation of human MrgX1 receptor antagonists | shares compounds with MrgX1 antagonist | MrgX1-HEK293, BAM8-22 calcium flux, Fluo-4; active compounds read low | remaining BAM8-22 calcium response % of control (active compounds read low), % at 10 µM | 2,300 compounds, 19% hits | AID 602420;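 active = remaining agonist calcium response no higher than 100% minus 3 SD of agonist-only control wells, with starting fluorescence near control levels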;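 note: agonist BAM8-22 given at a near maximal EC90 to ECmax level; peak minus minimum fluorescence divided by baseline after agonist addition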
HEK293 Ca flux = MrgX1 antagonist counter-screen hit in parental HEK293 cells. Fluo-4 calcium fluorescence, FDSS. shares compounds with MrgX1 antagonist. 4,000 compounds, 2% hits. fluorescence ratio F(max-min)/F0 at 10 µM. AID 624111;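 active = duplicate-averaged calcium fluorescence ratio at least three times the standard deviation of buffer wells, a nonspecific response in parental cells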
HEK293 Ca counter = counter-screen for MrgX1 allosteric activators: effect in parental HEK293 cells | shares compounds with MrgX1 antagonist | parental HEK293 calcium flux, Fluo-4 fluorescence ratio; active compounds read high | fluorescence ratio F(max-min)/F0 at 10 µM | 4,000 compounds, 0.4% hits | AID 624114;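 active = calcium fluorescence ratio, averaged over duplicates, at least 3 SD of the buffer-well ratio, meaning a nonspecific response in receptor-free cells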;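 note: untransfected parental HEK293 lacking MrgX1 used as counterscreen for MrgX1 allosteric activators; fluorescence change taken during the second addition on a kinetic imager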
HEK293 Ca cntr2 = activity in parental HEK293 cells lacking MrgX1 receptor; shares compounds with MrgX1 antagonist; Fluo-4 calcium fluorescence (FDSS); active compounds read high; fluorescence ratio F(max-min)/F0 at 10 µM; 4,000 compounds, 8.7% hits; AID 624115;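 active = calcium fluorescence ratio at least three times the spread of buffer wells, meaning a non-specific response in parental cells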
Of the large screens only hits and unclear results are named; the others gave an inactive call (follow-up assays come after a bar, where shown). In the library only some 3.5% were active in any assay of this set; here they are far more common.

CC(=O)c1cccc(Nc2nc(-c3sc(C)nc3C)cs2)c1	none
Cc1ccc(CN2CCCNC2=O)cc1	MrgX1 antagonist -4.9 | MrgX1 antag conf inactive | HEK293 Ca flux inactive | HEK293 Ca counter inactive | HEK293 Ca cntr2 inactive
O=C(CN1C(=O)NC2(CCCCC2)C1=O)Nc1cccc(S(=O)(=O)N2CCOCC2)c1	MrgX1 antagonist -5.38 | MrgX1 antag conf inactive | HEK293 Ca flux inactive | HEK293 Ca counter inactive | HEK293 Ca cntr2 inactive
O=C(Nc1ccccc1-c1ccccc1)c1ccc(=O)[nH]n1	none
CS(=O)(=O)N(Cc1ccc(C(=O)N2CCc3ccccc3C2)cc1)c1ccccc1	MrgX1 antagonist -7.53 | MrgX1 antag conf inactive | HEK293 Ca flux inactive | HEK293 Ca counter inactive | HEK293 Ca cntr2 inactive
COc1ccc(C)cc1NC(=O)CNC(=O)c1sc2ccccc2c1Cl	none
O=C(NC1CC2CCCC(C1)N2Cc1ccccc1)c1ccc([N+](=O)[O-])cc1 (stereo not drawn)	none
Cc1ccc(NC(=O)Nc2ccc(F)c(Cl)c2)cc1	MrgX1 antagonist -6.84 | MrgX1 antag conf 61.8% | HEK293 Ca flux inactive | HEK293 Ca counter inactive | HEK293 Ca cntr2 inactive
CC12CCC(=O)N1C(C(=O)Nc1ccccc1N1CCOCC1)CS2 (stereo not drawn)	none
Cc1nc(SCC(=O)Nc2ccc3c(c2)OCCO3)c2oc3ccccc3c2n1	MrgX1 antagonist -7.5 | MrgX1 antag conf inactive | HEK293 Ca flux inactive | HEK293 Ca counter inactive | HEK293 Ca cntr2 inactive
C[n+]1c(/C=C/c2ccc(O)cc2)ccc2ccccc21	none
Cc1cccc(C)c1NC(=O)/C(C#N)=C/c1ccc(-c2ccc(C(=O)O)cc2)o1	none
Cc1ccccc1C(C(=O)NC1CCCCC1)N(C(=O)CNC(=O)c1ccco1)c1cccnc1 (stereo not drawn)	none
O=C(CC1C(=O)NCCN1Cc1cccc(C(F)(F)F)c1)NC1CCOCC1 (stereo not drawn)	none
O=S(=O)(c1ccccc1)c1cnc(-c2ccccc2)nc1N1CCCC1	none
CCc1c(C)c2c(C)nn(-c3ccccc3)c2[nH]c1=O	MrgX1 antagonist -4.56 | MrgX1 antag conf 85.1% | HEK293 Ca flux inactive | HEK293 Ca counter inactive | HEK293 Ca cntr2 inactive
CCC(=O)Nc1ccc(S(=O)(=O)N2CCc3ccccc3C2)cc1	MrgX1 antagonist -7.89 | MrgX1 antag conf inactive | HEK293 Ca flux inactive | HEK293 Ca counter inactive | HEK293 Ca cntr2 inactive
COc1cc(NC(=O)c2ccco2)c(OC)cc1NC(=O)Nc1ccccc1Cl	MrgX1 antagonist -5.89 | MrgX1 antag conf inactive | HEK293 Ca flux inactive | HEK293 Ca counter inactive | HEK293 Ca cntr2 inactive
Cn1c(SCC(=O)c2c(N)n(C)c(=O)n(C)c2=O)nnc1-c1ccccc1F	MrgX1 antagonist -5.25 | MrgX1 antag conf inactive | HEK293 Ca flux inactive | HEK293 Ca counter inactive | HEK293 Ca cntr2 inactive
Cc1ccc(O)c(C(=O)/C=C/c2ccc3c(c2)OCCO3)c1	none
c1ccc(CSc2nnc(-c3cccs3)n2Cc2ccco2)cc1	MrgX1 antagonist -5.8 | MrgX1 antag conf 83% | HEK293 Ca flux inactive | HEK293 Ca counter inactive | HEK293 Ca cntr2 inactive
Cc1ccc(NC(=S)NCCc2ccc(F)cc2)c(C)c1	MrgX1 antagonist -6.2 | MrgX1 antag conf inactive | HEK293 Ca flux inactive | HEK293 Ca counter inactive | HEK293 Ca cntr2 inactive
COc1cc2cc(CN(CCO)S(=O)(=O)c3ccccc3Cl)c(=O)[nH]c2cc1OC	MrgX1 antagonist -7.74 | MrgX1 antag conf inactive | HEK293 Ca flux inactive | HEK293 Ca counter inactive | HEK293 Ca cntr2 inactive
COCCn1c(C)cc(C(=O)CSc2n[nH]c(N)n2)c1C	MrgX1 antagonist -4.83 | MrgX1 antag conf inactive | HEK293 Ca flux inactive | HEK293 Ca counter inactive | HEK293 Ca cntr2 inactive
O=C(NCCOC(=O)c1cccs1)c1cccnc1	MrgX1 antagonist -7.79 | MrgX1 antag conf inactive | HEK293 Ca flux inactive | HEK293 Ca counter inactive | HEK293 Ca cntr2 inactive
O=C(CCC(=O)Nc1cccnc1)Nc1cccnc1	MrgX1 antagonist -4.84 | MrgX1 antag conf inactive | HEK293 Ca flux inactive | HEK293 Ca counter inactive | HEK293 Ca cntr2 inactive
O=C(c1ccccc1)c1cnc(Nc2ccccc2Cl)s1	none
Nc1nc(/C=C/c2cccnc2)nc(-c2ccccc2O)n1	MrgX1 antagonist -4.8 | MrgX1 antag conf inactive | HEK293 Ca flux inactive | HEK293 Ca counter inactive | HEK293 Ca cntr2 inactive
O=C(Cc1ccc(Br)cc1)OCC(=O)N1CCc2ccccc2C1	none
Cc1coc2cc3oc(=O)c(CCC(=O)NCCCn4ccnc4)c(C)c3cc12	none
O=C(Nc1ccc2c(c1)OCO2)N1CCN(c2ccc(F)cc2)CC1	MrgX1 antagonist -4.7 | MrgX1 antag conf 83% | HEK293 Ca flux inactive | HEK293 Ca counter inactive | HEK293 Ca cntr2 inactive
N#CC/C(N)=N/Nc1nc2ccccc2nc1Cc1ccccc1	none
CN(CC(=O)Nc1cccc(F)c1)C(=O)CCCn1c(=O)oc2ccccc21	none
O=C(/C=C\c1ccc2c(c1)OCO2)CC1(O)C(=O)Nc2ccccc21 (stereo not drawn)	none
COc1ccccc1-c1c(C)oc2cc(OC(=O)c3ccco3)ccc2c1=O	none
CCOC(=O)COc1ccc2c(c1)C(=O)CC1(CCCCC1)O2	MrgX1 antagonist -7.59 | MrgX1 antag conf inactive | HEK293 Ca flux inactive | HEK293 Ca counter inactive | HEK293 Ca cntr2 inactive
Cc1cc(NCc2ccco2)n2ncnc2n1	MrgX1 antagonist -7.12 | MrgX1 antag conf inactive | HEK293 Ca flux inactive | HEK293 Ca counter inactive | HEK293 Ca cntr2 inactive
CN(CC(=O)Nc1c(Cl)cccc1Cl)C(=O)c1cc(-c2cccs2)nn1-c1ccccc1	none
CCOc1ccc(NC(=S)NNC(=O)c2ccc(Br)cc2)cc1	none
O=CN1CC(=O)N(c2ccccc2)c2c([nH]c3ccccc23)C1	none
O=C(NCc1ccc2c(c1)OCO2)c1cccc(Cl)c1	MrgX1 antagonist -5.18 | MrgX1 antag conf inactive | HEK293 Ca flux inactive | HEK293 Ca counter inactive | HEK293 Ca cntr2 inactive
